The text below walks through data of ChEMBL document CHEMBL2040770, “Finger loop inhibitors of the HCV NS5b polymerase. Part II. Optimization of tetracyclic indole-based macrocycle leading to the discovery of TMC647055” (Bioorg Med Chem Lett, 2012).

Test system in one data set: not listed separately
As to the kind of experiment: Metabolic stability in human liver microsomes assessed as compound metabolized at 5 uM after 15 mins. In kind it is ADME, Microsome. The settings on record: read-out: Drug metabolism. Summed up:
(§1)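 Rat or human liver microsomes incubated with compound at 5 µM for 15 min. Stability is given as % of compound metabolized.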
In the case of `COc1ccc2c(c1)C=C1Cn3c-2c(C2CCCCC2)c2ccc(cc23)C(=O)NS(=O)(=O)NCCCCN(C)C1=O`, the metabolised at 0.25 h, 5 µM was 27%.
As for `COc1ccc2c(c1)C=C1Cn3c-2c(C2CCCCC2)c2ccc(cc23)C(=O)NS(=O)(=O)N(C(C)C)CCCCN(C)C1=O`, the metabolised at 0.25 h, 5 µM came out at 80%.
Same read-out and setting: under `COc1ccc2c(c1)C=C1Cn3c-2c(C2CCCCC2)c2ccc(cc23)C(=O)NS(=O)(=O)N2CCN(CCNC1=O)CC2` stands 10%.
Same read-out and setting: under `COc1ccc2c(c1)C=C1Cn3c-2c(C2CCCCC2)c2ccc(cc23)C(=O)NS(=O)(=O)N(C)CCCN(C)C1=O` stands 18%.
On the same count and under the same terms, under `CN1CCOCCN(C)S(=O)(=O)NC(=O)c2ccc3c(C4CCCCC4)c4n(c3c2)CC(=Cc2cc(Cl)ccc2-4)C1=O` stands 16%.
`COc1ccc2c(c1)C=C1Cn3c-2c(C2CCCCC2)c2ccc(cc23)C(=O)NS(=O)(=O)N(C)CCCCCCN(C)C1=O`: the metabolised at 0.25 h, 5 µM is 99%.
As to `CN1CCCCN(C)S(=O)(=O)NC(=O)c2ccc3c(C4CCCCC4)c4n(c3c2)CC(=Cc2ccc(Cl)cc2-4)C1=O`, the metabolised at 0.25 h, 5 µM was found to be 29%.

Test system in another data set: not listed separately
As to the kind of experiment: Selectivity index, ratio of CC50 for human Huh7 cells to EC50 for Hepatitic C virus genotype 1b clone ET. Format: toxicity, cell-based, Huh-7. The settings on record: read-out: Ratio CC50/EC50. In a few lines:
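Selectivity index computed in Huh-7 cells as CC50/EC50.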
Consider `COc1ccc2c(c1)C=C1Cn3c-2c(C2CCCCC2)c2ccc(cc23)C(=O)NS(=O)(=O)NCCCCN(C)C1=O`, for which the selectivity ratio is over 58.
On the same count and under the same terms, the value for `COc1ccc2c(c1)C=C1Cn3c-2c(C2CCCCC2)c2ccc(cc23)C(=O)NS(=O)(=O)N(C(C)C)CCCCN(C)C1=O` was over 100.
Same read-out and setting: the value for `COc1ccc2c(c1)C=C1Cn3c-2c(C2CCCCC2)c2ccc(cc23)C(=O)NS(=O)(=O)N2CCN(CCNC1=O)CC2` was over 40; that for `COc1ccc2c(c1)C=C1Cn3c-2c(C2CCCCC2)c2ccc(cc23)C(=O)NS(=O)(=O)N(C)CCCN(C)C1=O` was 72; that for `COc1ccc2c(c1)C=C1Cn3c-2c(C2CCCCC2)c2ccc(cc23)C(=O)NS(=O)(=O)N(C)CCN(C)CCNC1=O` was over 58.
As to `CN1CCOCCN(C)S(=O)(=O)NC(=O)c2ccc3c(C4CCCCC4)c4n(c3c2)CC(=Cc2cc(Cl)ccc2-4)C1=O`, the selectivity ratio is 150.
On to `COc1ccc2c(c1)C=C1Cn3c-2c(C2CCCCC2)c2ccc(cc23)C(=O)NS(=O)(=O)N(C)CCCCCCN(C)C1=O`, for which the selectivity ratio stood at 150.
On the same count and under the same terms, under `CN1CCCCN(C)S(=O)(=O)NC(=O)c2ccc3c(C4CCCCC4)c4n(c3c2)CC(=Cc2ccc(Cl)cc2-4)C1=O` stands over 2.

The test system of another data set is Hepatitis C virus. As to the kind of experiment: Antiviral activity against Hepatitic C virus genotype 1b clone ET infected in human Huh7 replicon cells after 72 hrs by luciferase reporter gene assay. In kind it is functional, organism-based, Hepacivirus hominis. The settings on record: Huh-7, 72 h. In general terms: In antiviral work, replicon cells carry a viral genome segment that copies itself.
In turn, `COc1ccc2c(c1)C1C[C@@]13Cn1c-2c(C2CCCCC2)c2ccc(cc21)C(=O)NS(=O)(=O)N(C)CCOCCN(C)C3=O` (some centres not stated) displayed an EC50 of 800 nM.
The same measure, in the same setting: the value for `COc1ccc2c(c1)C=C1Cn3c-2c(C2CCCCC2)c2ccc(cc23)C(=O)NS(=O)(=O)NCCCCN(C)C1=O` was 550 nM; that for `COc1ccc2c(c1)C=C1Cn3c-2c(C2CCCCC2)c2ccc(cc23)C(=O)NS(=O)(=O)N(C(C)C)CCCCN(C)C1=O` was 330 nM.
On the same count and under the same terms, under `COc1ccc2c(c1)C=C1Cn3c-2c(C2CCCCC2)c2ccc(cc23)C(=O)NS(=O)(=O)N2CCN(CCNC1=O)CC2` stands 860 nM; under `COc1ccc2c(c1)C=C1Cn3c-2c(C2CCCCC2)c2ccc(cc23)C(=O)NS(=O)(=O)N(C)CCCN(C)C1=O`, 680 nM.
The same measure, in the same setting: the value for `CCN(CC)C1CCN(C(=O)Cn2c(-c3ccc(Cl)cc3)c(C3CCCCC3)c3ccc(C(=O)O)cc32)CC1` was 127 nM.
On to `COc1ccc2c(c1)C=C1Cn3c-2c(C2CCCCC2)c2ccc(cc23)C(=O)NS(=O)(=O)N(C)CCN(C)CCNC1=O`, for which it took 550 nM to reach a half-maximal effect (EC50).
Still for that read-out and setting: under `CN1CCOCCN(C)S(=O)(=O)NC(=O)c2ccc3c(C4CCCCC4)c4n(c3c2)CC(=Cc2cc(Cl)ccc2-4)C1=O` stands 280 nM; under `COc1ccc2c(c1)C=C1Cn3c-2c(C2CCCCC2)c2ccc(cc23)C(=O)NS(=O)(=O)N(C)CCCCCCN(C)C1=O`, 160 nM; under `CN1CCCCN(C)S(=O)(=O)NC(=O)c2ccc3c(C4CCCCC4)c4n(c3c2)CC(=Cc2ccc(Cl)cc2-4)C1=O`, 14500 nM.

Test system in another data set: not listed separately
The data set can be described thus: Metabolic stability in rat liver microsomes assessed as compound metabolized at 5 uM after 15 mins. Format: ADME, Microsome. Particulars: read-out: Drug metabolism. Summed up:
as §1
On the technique in general: Liver microsomes are a subcellular fraction often used to study metabolism.
Take `COc1ccc2c(c1)C=C1Cn3c-2c(C2CCCCC2)c2ccc(cc23)C(=O)NS(=O)(=O)NCCCCN(C)C1=O`: the metabolised at 0.25 h, 5 µM was 25%.
Still for that read-out and setting: the value for `COc1ccc2c(c1)C=C1Cn3c-2c(C2CCCCC2)c2ccc(cc23)C(=O)NS(=O)(=O)N(C(C)C)CCCCN(C)C1=O` was 12%; that for `COc1ccc2c(c1)C=C1Cn3c-2c(C2CCCCC2)c2ccc(cc23)C(=O)NS(=O)(=O)N2CCN(CCNC1=O)CC2` was 16%; that for `COc1ccc2c(c1)C=C1Cn3c-2c(C2CCCCC2)c2ccc(cc23)C(=O)NS(=O)(=O)N(C)CCCN(C)C1=O` was 28%.
Same read-out and setting: the value for `CN1CCOCCN(C)S(=O)(=O)NC(=O)c2ccc3c(C4CCCCC4)c4n(c3c2)CC(=Cc2cc(Cl)ccc2-4)C1=O` was 22%; that for `COc1ccc2c(c1)C=C1Cn3c-2c(C2CCCCC2)c2ccc(cc23)C(=O)NS(=O)(=O)N(C)CCCCCCN(C)C1=O` was 46%; that for `CN1CCCCN(C)S(=O)(=O)NC(=O)c2ccc3c(C4CCCCC4)c4n(c3c2)CC(=Cc2ccc(Cl)cc2-4)C1=O` was 30%.

One may read the EC50 as the concentration needed to bring the measured effect to its halfway point. Lower therefore signals a more potent agent.
